From article PMC12591034 (RSC Advances, 2025)

How the values were obtained:
Format in all cases: cell-based
[1] = system: NO production in LPS-stimulated RAW 264.7 macrophage cells; experiment: Inhibition of NO production in LPS-stimulated RAW 264.7 cells; details: Mus musculus, RAW264.7, read-out: IC50 Inhibition of NO-production
Summary of the method: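 RAW 264.7 murine macrophages were stimulated with LPS. NO release was measured as nitrite in the culture medium by the Griess reaction. Results are given as mean ± SD from three independent experiments. IC50 was estimated by curve fitting.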

[2] = system: A549 (lung) carcinoma cells; experiment: Cytotoxicity, SRB assay, A549; details: Homo sapiens, A549, read-out: IC50 Cytotoxicity A549
Summary of the method: (§1)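 Sulforhodamine B (SRB) cytotoxicity assay on human A549 lung, Hep-G2 liver and MCF-7 breast carcinoma cells, run alongside non-cancer HEK-293A embryonic kidney cells. Results are given as mean ± SD from three independent experiments. IC50 was estimated by curve fitting.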

[3] = system: Hep-G2 (liver) carcinoma cells; experiment: Cytotoxicity, SRB assay, Hep-G2; details: Homo sapiens, HepG2, read-out: IC50 Cytotoxicity Hep-G2
Summary of the method: as §1

[4] = system: MCF-7 (breast) carcinoma cells; experiment: Cytotoxicity, SRB assay, MCF-7; details: Homo sapiens, MCF7, read-out: IC50 Cytotoxicity MCF-7
Summary of the method: as §1

[5] = Cytotoxicity, SRB assay, HEK-293A; details: human, HEK-293A embryonic kidney cells (normal cells)
[6] = system: A549, Hep-G2, and MCF-7 human cancer cell lines; experiment: Cytotoxicity, SRB assay, stated across the cancer cell lines; details: tested cell lines
Summary of the method: as §1

Row | Structure (SMILES) | IC50 [1] [µM] | IC50 [2] [µM] | IC50 [3] [µM] | IC50 [4] [µM] | IC50 [5] [µM] | cytotoxic activity in words [6]
1 | COC(=O)c1c(C)cc(O)c(C=O)c1O [Compound 17, methyl haematommate] | > 100 | > 100 | 80.7 ± 3.59 | 99.3 ± 6.83 | 70.7 ± 4.44 | weakly active
2 | Cc1c2ccncc2c(C)c2c1[nH]c1ccccc12 [Ellipticine, reference compound] |  | 1.71 ± 0.08 | 1.42 ± 0.08 | 1.54 ± 0.04 | 1.34 ± 0.08 | 
3 | C[C@H]1C(=O)CC[C@@H]2[C@]1(C)CC[C@H]1[C@@]2(C)CC[C@@]2(C)[C@@H]3CC(C)(C)CC[C@]3(C)CC[C@]12C [Compound 5, friedelin] | > 100 | > 100 | > 100 | > 100 |  | 
4 | C[C@H]1C(=O)CC[C@@H]2[C@]1(C)CC[C@H]1[C@@]2(C)CC[C@@]2(C)[C@@H]3CC(C)(C)CC[C@]3(CO)CC[C@]12C [Compound 7, canophyllol] | 79.9 ± 1.37 | 39.3 ± 1.29 | 22.4 ± 1.01 | 27.4 ± 1.19 | 30.1 ± 1.25 | 
